In ChEMBL document CHEMBL4732224, “Structure activity refinement of phenylsulfonyl piperazines as antimalarials that block erythrocytic invasion” (Eur J Med Chem, 2021):
≈ marks a conversion by molar mass, not a printed value. Calls of active or inactive are those of the source. The calls are words filed in the database; no cut-off is given here.

Legend:
Plasmodium falciparum [1] = assay: Antimalarial activity against Plasmodium falciparum 3D7 incubated for 72 hrs by LDH assay; assay type: functional, organism-based; conditions: 3D7, 72 h
Procedure, shortened: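 Asexual blood-stage P. falciparum 3D7 parasites were cultured with compound for 72 h, and viability was read by lactate dehydrogenase (LDH) activity.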

HepG2 = assay: Cytotoxicity against human HePG2 cells assessed as growth inhibition after 48 hrs by Cell Titer-Glo assay; assay type: cell-based; conditions: HepG2, 48 h
Plasmodium knowlesi = assay: Antimalarial activity against asexual blood stage of Plasmodium knowlesi YHI assessed as reduction in cell viability after 48 hrs by EtBr staining based flow cytometric analysis; assay type: functional, organism-based
Plasmodium falciparum [2] = assay: Antimalarial activity against asexual blood stage of Plasmodium falciparum 3D7 assessed as reduction in cell viability after 72 hrs by EtBr staining based flow cytometric analysis; assay type: functional, organism-based; conditions: 3D7, 72 h
Plasmodium falciparum [3] = assay: Antimalarial activity against asexual blood stage of Mefloquine-resistant Plasmodium falciparum W2mef assessed as reduction in cell viability after 72 hrs by EtBr staining based flow cytometric analysis; assay type: functional, organism-based
Plasmodium falciparum [4] = assay: Antimalarial activity against asexual blood stage of chloroquine-resistant Plasmodium falciparum Dd2 assessed as reduction in cell viability after 72 hrs by EtBr staining based flow cytometric analysis; assay type: functional, organism-based; conditions: Dd2, 72 h
Plasmodium falciparum [5] = assay: Antimalarial activity against asexual blood stage of chloroquine-resistant Plasmodium falciparum 7G8 assessed as reduction in cell viability after 72 hrs by EtBr staining based flow cytometric analysis; assay type: functional, organism-based; conditions: 7G8, 72 h
Plasmodium falciparum [6] = assay: Antimalarial activity against asexual blood stage of artemisinin-resistant Plasmodium falciparum Cam3.12539T cambodian isolate assessed as reduction in cell viability after 72 hrs by EtBr staining based flow cytometric analysis; assay type: functional, organism-based; conditions: Cam3.12539T cambodian isolat
Plasmodium falciparum [7] = assay: Antimalarial activity against Plasmodium falciparum NF54 early stage (1 to 3) expressing Pfs16-LUC-GFP assessed as growth inhibition by high content imaging assay; assay type: functional, organism-based
Plasmodium falciparum [8] = assay: Antimalarial activity against Plasmodium falciparum NF54 early stage (1 to 3) expressing Pfs16-LUC-GFP assessed as growth inhibition at 20 uM by high content imaging assay relative to control; assay type: functional; conditions: read-out: GI
Plasmodium falciparum [9] = assay: Antimalarial activity against Plasmodium falciparum NF54 late stage ([…]) expressing Pfs16-LUC-GFP assessed as growth inhibition by high content imaging assay; assay type: functional, organism-based
Plasmodium falciparum [10] = assay: Antimalarial activity against Plasmodium falciparum NF54 late stage ([…]) expressing Pfs16-LUC-GFP assessed as growth inhibition at 20 uM by high content imaging assay relative to control; assay type: functional; conditions: read-out: GI
Plasmodium falciparum [11] = assay: Antimalarial activity against schizonts stage of Plasmodium falciparum D10 expressing GFP infected in human RBC assessed as reduction in merozoites invade to RBC at 4 times of EC90 concentration after 6 hrs by flow cytometric analysis; assay type: functional, organism-based
Plasmodium falciparum [12] = assay: Antimalarial activity against schizonts stage of Plasmodium falciparum D10 expressing GFP infected in human RBC assessed as reduction in ring stage formation at 4 times of EC90 concentration after 6 hrs by flow cytometric analysis; assay type: functional, organism-based
Plasmodium falciparum [13] = assay: Antimalarial activity against schizonts stage of Plasmodium falciparum D10 expressing PEXEL-Nluc infected in human RBC assessed as reduction in invasion at 5 times of EC90 concentration preincubated for 30 mins followed by compound wash out and measured after 24 hrs by luminometric method; assay type: functional, organism-based
Plasmodium falciparum [14] = assay: Antimalarial activity against asexual blood stages of Plasmodium falciparum 3D7 infected in human RBC by Live cell microscopic method; assay type: functional, organism-based; conditions: 3D7, Erythrocyte
[15] = Intrinsic clearance in mouse liver microsomes at 1 uM in presence of NADPH measured up to 60 mins by LC-MS analysis; assay type: ADME, Microsome; conditions: read-out: CLH
[16] = Solubility of compound in PBS at pH 6.5 by nephelometric analysis; assay type: physicochemical
[17] = Selectivity ratio of IC50 for antimalarial activity against asexual blood stage of chloroquine-resistant Plasmodium falciparum 7G8 to IC50 for antimalarial activity against asexual blood stage of Plasmodium falciparum 3D7; assay type: functional

C[C@@H](C(=O)N1CCc2ccccc2C1(C)C)N1CCN(S(=O)(=O)c2ccc(C(C)(C)C)cc2)CC1
EC50 (Plasmodium falciparum [1]): 0.11 µM | EC50 (HepG2): 26 µM | EC50 (Plasmodium knowlesi): 0.09 µM | EC50 (Plasmodium falciparum [2]): 0.01 µM | EC50 (Plasmodium falciparum [3]): 0.04 µM | EC50 (Plasmodium falciparum [4]): 0.06 µM | EC50 (Plasmodium falciparum [5]): 0.03 µM | EC50 (Plasmodium falciparum [6]): 0.02 µM | EC50 (Plasmodium falciparum [7]): > 10 µM | inhibition of growth at 20 µM (Plasmodium falciparum [8]): 79% | EC50 (Plasmodium falciparum [9]): > 10 µM | inhibition of growth at 20 µM (Plasmodium falciparum [10]): 59% | Activity (Plasmodium falciparum [11]): Active | Activity (Plasmodium falciparum [12]): Active | Activity (Plasmodium falciparum [13]): Active

CC(C(=O)N1CCCC1)N1CCN(S(=O)(=O)c2ccc(C(C)(C)C)cc2)CC1 (stereo not given)
EC50 (Plasmodium falciparum [14]): 0.9 µM | EC50 (Plasmodium falciparum [1]): 0.69 µM | EC50 (HepG2): > 40 µM | CLint scaled at 1 µM [15]: > 2100 mL/min/kg

C[C@@H](C(=O)N1CC2CC2C1)N1CCN(S(=O)(=O)c2ccc(C(C)(C)C)cc2)CC1 (stereo not given in full)
EC50 (Plasmodium falciparum [1]): 0.13 µM | EC50 (HepG2): > 40 µM | EC50 (Plasmodium knowlesi): 0.14 µM | EC50 (Plasmodium falciparum [2]): 0.03 µM | EC50 (Plasmodium falciparum [3]): 0.06 µM | EC50 (Plasmodium falciparum [4]): 0.07 µM | EC50 (Plasmodium falciparum [5]): 0.08 µM | EC50 (Plasmodium falciparum [6]): 0.06 µM | EC50 (Plasmodium falciparum [7]): > 10 µM | inhibition of growth at 20 µM (Plasmodium falciparum [8]): 44% | EC50 (Plasmodium falciparum [9]): > 10 µM | inhibition of growth at 20 µM (Plasmodium falciparum [10]): 36% | Activity (Plasmodium falciparum [11]): Active | Activity (Plasmodium falciparum [12]): Active | Activity (Plasmodium falciparum [13]): Active

C[C@@H](C(=O)N1CCCC1)N1CCN(S(=O)(=O)c2ccc([Si](C)(C)C)cc2)CC1
EC50 (Plasmodium falciparum [1]): 0.49 µM | EC50 (HepG2): > 40 µM | microsomal CLint at 1 µM [15]: > 866 µL/min/mg

C[C@@H](C(=O)N1CCC(F)(F)CC1)N1CCN(S(=O)(=O)c2ccc(C(C)(C)C)cc2)CC1
EC50 (Plasmodium falciparum [1]): 0.2 µM | EC50 (HepG2): > 40 µM | EC50 (Plasmodium knowlesi): 0.26 µM | EC50 (Plasmodium falciparum [2]): 0.05 µM | EC50 (Plasmodium falciparum [3]): 0.09 µM | EC50 (Plasmodium falciparum [4]): 0.11 µM | EC50 (Plasmodium falciparum [5]): 0.11 µM | EC50 (Plasmodium falciparum [6]): 0.08 µM | EC50 (Plasmodium falciparum [7]): > 10 µM | inhibition of growth at 20 µM (Plasmodium falciparum [8]): 59% | EC50 (Plasmodium falciparum [9]): > 10 µM | inhibition of growth at 20 µM (Plasmodium falciparum [10]): 47% | Activity (Plasmodium falciparum [11]): Active | Activity (Plasmodium falciparum [12]): Active | Activity (Plasmodium falciparum [13]): Active

CC(C(=O)N1CCc2ccccc2C1(C)C)N1CCN(S(=O)(=O)c2ccc(C(C)(C)C)cc2)CC1 (stereo not given)
EC50 (Plasmodium falciparum [1]): 0.18 µM | EC50 (HepG2): 31 µM | microsomal CLint at 1 µM [15]: > 866 µL/min/mg | solubility kinetic [16]: < 1.6 µM

C[C@@H](C(=O)N1CCCC1)N1CCN(S(=O)(=O)c2ccc(C(C)(C)C)cc2)CC1
EC50 (Plasmodium falciparum [1]): 0.3 µM | EC50 (HepG2): > 40 µM | solubility kinetic [16]: 25 µM (≈ 10.2 µg/mL)

C[C@@H](C(=O)N1CCCCC1)N1CCN(S(=O)(=O)c2ccc(C(C)(C)C)cc2)CC1
EC50 (Plasmodium falciparum [1]): 0.2 µM | EC50 (HepG2): > 40 µM | EC50 (Plasmodium knowlesi): 1.3 µM | EC50 (Plasmodium falciparum [2]): 0.61 µM | EC50 (Plasmodium falciparum [3]): 0.49 µM | EC50 (Plasmodium falciparum [4]): 0.86 µM | EC50 (Plasmodium falciparum [5]): 5.1 µM | EC50 (Plasmodium falciparum [6]): 1.3 µM | EC50 (Plasmodium falciparum [7]): > 10 µM | inhibition of growth at 20 µM (Plasmodium falciparum [8]): 49% | EC50 (Plasmodium falciparum [9]): > 10 µM | inhibition of growth at 20 µM (Plasmodium falciparum [10]): 41% | Activity (Plasmodium falciparum [11]): Active | Activity (Plasmodium falciparum [12]): Active | Activity (Plasmodium falciparum [13]): Active | Ratio IC50 [17]: 8
